From ChEMBL document CHEMBL3286180, “Efficacious inhaled PDE4 inhibitors with low emetic potential and long duration of action for the treatment of COPD” (J Med Chem, 2014)
Converted amounts (≈) assume the structure as drawn. Values belong to the molecule of their own block, whether it stands above or below them. The source made the active and inactive calls. The rule behind the calls is not given here.

Key:
[1] = target: 3',5'-cyclic-AMP phosphodiesterase 4B (Homo sapiens, UniProt Q07343); assay: Inhibition of human recombinant PDE4B using [3H]cAMP by packard topcount scintillation counting analysis
Sequence of 3',5'-cyclic-AMP phosphodiesterase 4B (Q07343 whole entry): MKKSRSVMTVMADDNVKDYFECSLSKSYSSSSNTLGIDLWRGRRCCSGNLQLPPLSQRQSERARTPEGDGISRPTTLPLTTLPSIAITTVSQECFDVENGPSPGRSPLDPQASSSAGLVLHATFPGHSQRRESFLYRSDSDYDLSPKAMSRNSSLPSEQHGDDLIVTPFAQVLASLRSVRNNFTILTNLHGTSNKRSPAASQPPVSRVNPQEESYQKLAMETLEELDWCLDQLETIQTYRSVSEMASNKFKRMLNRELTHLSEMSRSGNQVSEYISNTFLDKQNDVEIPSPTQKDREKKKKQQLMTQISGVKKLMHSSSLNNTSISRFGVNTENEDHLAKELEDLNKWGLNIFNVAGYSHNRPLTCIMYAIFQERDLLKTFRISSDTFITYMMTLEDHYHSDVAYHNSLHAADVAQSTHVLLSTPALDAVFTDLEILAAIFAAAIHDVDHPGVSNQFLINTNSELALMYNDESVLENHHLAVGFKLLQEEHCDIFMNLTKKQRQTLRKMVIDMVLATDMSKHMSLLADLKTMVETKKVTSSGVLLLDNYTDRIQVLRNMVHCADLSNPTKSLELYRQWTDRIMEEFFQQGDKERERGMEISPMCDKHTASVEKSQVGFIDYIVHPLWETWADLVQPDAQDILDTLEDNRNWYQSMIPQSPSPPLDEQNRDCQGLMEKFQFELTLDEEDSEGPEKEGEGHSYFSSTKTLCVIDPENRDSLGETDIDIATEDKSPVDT

Rattus norvegicus [2] = assay: Antiinflammatory activity in nasally dosed Sprague-Dawley rat assessed as inhibition of LPS-induced bronchoalveolar lavage neutrophils measured as lung deposited dose administered as […]; type: functional
Summary of the method: (§1)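 ED80 was derived from the nose-only nebulized-solution dose response in rats dosed 30 min before LPS challenge, with neutrophilia as the readout. ED80 is given as nebulizer concentration, as the matching terminal total lung concentration, and as lung deposited dose estimated from measured filter sample and terminal lung levels.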

Rattus norvegicus [3] = assay: Antiinflammatory activity in nasally dosed Sprague-Dawley rat assessed as inhibition of LPS-induced bronchoalveolar lavage neutrophils measured as nebulizer concentration administered as […]; type: functional; summary of the method: as §1
Rattus norvegicus [4] = assay: Antiinflammatory activity in Sprague-Dawley rat assessed as inhibition of LPS-induced bronchoalveolar lavage neutrophils measured as LPS duration at 0.1 mg/ml, inhalation administered as nebulized suspension; type: functional, organism-based
Summary of the method: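 Duration protocol: rats received a nose-only inhalation of nebulized aqueous compound solution 12 h before LPS challenge. Dose is expressed as mg/mL nebulizer concentration. Readout was LPS-induced pulmonary neutrophilia, with terminal lung concentration (nM) measured. Groups held 8−10 animals per treatment.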

[5] = Volume of distribution at steady state in rat at 1 mg/kg, iv; type: ADME, organism-based; set-up: dose 1 mg/kg, route intravenous; details: in vivo, read-out: Vdss
Cytochrome P450 2C9 = Cytochrome P450 2C9 (Homo sapiens, UniProt P11712); assay: Inhibition of CYP2C9 (unknown origin); type: ADME
Sequence of Cytochrome P450 2C9 (P11712 whole entry): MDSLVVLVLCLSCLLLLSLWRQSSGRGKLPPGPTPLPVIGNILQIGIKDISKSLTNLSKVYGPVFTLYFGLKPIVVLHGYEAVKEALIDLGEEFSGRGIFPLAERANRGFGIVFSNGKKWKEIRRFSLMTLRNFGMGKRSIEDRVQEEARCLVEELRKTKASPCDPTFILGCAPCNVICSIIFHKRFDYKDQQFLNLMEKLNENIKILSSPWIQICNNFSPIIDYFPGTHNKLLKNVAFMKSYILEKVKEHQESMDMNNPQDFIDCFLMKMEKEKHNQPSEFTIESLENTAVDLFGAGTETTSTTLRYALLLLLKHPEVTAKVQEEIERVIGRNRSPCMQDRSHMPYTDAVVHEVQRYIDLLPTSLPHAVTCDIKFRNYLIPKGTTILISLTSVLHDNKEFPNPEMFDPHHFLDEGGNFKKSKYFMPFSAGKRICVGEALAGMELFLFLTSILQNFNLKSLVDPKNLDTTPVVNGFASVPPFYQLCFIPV

Cytochrome P450 3A4 = Cytochrome P450 3A4 (Homo sapiens, UniProt P08684); assay: Inhibition of CYP3A4 (unknown origin); type: ADME
Sequence of Cytochrome P450 3A4 (P08684 whole entry): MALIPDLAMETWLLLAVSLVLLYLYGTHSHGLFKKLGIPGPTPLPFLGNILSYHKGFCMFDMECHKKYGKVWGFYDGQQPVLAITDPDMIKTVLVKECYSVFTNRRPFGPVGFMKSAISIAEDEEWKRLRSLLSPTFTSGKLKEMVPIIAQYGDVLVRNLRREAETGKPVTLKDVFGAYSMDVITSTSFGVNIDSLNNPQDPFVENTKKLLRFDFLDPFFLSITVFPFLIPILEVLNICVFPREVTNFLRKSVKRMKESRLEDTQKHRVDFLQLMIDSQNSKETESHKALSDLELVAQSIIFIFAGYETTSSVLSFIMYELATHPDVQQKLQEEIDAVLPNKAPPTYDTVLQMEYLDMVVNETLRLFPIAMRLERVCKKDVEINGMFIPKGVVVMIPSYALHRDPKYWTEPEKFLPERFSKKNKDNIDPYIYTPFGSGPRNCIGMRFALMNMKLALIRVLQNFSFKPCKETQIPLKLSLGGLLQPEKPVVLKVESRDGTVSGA

Cytochrome P450 1A2 = target: T1, Cytochrome P450 1A2 (Homo sapiens, UniProt P05177); assay: Inhibition of CYP1A2 (unknown origin); type: ADME
T1 sequence (P05177 whole entry): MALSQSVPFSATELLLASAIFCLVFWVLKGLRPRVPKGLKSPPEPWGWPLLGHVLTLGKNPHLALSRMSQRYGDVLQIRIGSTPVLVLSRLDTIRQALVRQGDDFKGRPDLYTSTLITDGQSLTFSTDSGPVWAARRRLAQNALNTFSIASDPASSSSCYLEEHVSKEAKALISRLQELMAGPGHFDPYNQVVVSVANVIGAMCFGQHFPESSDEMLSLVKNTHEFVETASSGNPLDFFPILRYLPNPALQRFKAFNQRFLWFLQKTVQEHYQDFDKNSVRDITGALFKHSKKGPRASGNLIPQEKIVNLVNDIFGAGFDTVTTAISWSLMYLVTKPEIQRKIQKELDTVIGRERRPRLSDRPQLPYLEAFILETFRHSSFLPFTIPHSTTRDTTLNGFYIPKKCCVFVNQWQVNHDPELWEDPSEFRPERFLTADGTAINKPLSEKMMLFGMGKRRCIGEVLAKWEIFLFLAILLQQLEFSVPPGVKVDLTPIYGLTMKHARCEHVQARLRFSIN

Cytochrome P450 2D6 = Cytochrome P450 2D6 (Homo sapiens, UniProt P10635); assay: Inhibition of CYP2D6 (unknown origin); type: ADME
Sequence of Cytochrome P450 2D6 (P10635 whole entry): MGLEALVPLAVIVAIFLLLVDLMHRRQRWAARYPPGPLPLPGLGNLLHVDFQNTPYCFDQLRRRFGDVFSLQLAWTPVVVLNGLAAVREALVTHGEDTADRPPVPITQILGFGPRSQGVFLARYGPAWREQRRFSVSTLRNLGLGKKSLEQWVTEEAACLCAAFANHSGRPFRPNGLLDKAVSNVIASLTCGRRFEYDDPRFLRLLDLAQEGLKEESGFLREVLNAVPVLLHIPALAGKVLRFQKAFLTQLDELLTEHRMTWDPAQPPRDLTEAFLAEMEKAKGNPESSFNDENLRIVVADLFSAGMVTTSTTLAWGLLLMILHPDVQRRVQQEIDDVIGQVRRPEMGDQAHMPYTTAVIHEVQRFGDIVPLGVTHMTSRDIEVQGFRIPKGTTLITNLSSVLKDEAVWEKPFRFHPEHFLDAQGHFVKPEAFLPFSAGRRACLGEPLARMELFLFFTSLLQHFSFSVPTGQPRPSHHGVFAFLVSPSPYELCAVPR

[6] = Half life in rat at 1 mg/kg, iv; type: ADME, organism-based; set-up: dose 1 mg/kg, route intravenous; details: in vivo
Summary of the method: (§2)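 Rat pharmacokinetics were run at 1 mg/kg, given iv or by intratracheal instillation, with 2−3 animals per study.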

[7] = Lipophilicity, log D of the compound; type: physicochemical; details: octanol/water
PBMC = assay: Antiinflammatory activity in human PBMC assessed as inhibition of LPS-induced TNFalpha production after 20 hrs by fluorescence linked immunosorbant assay; type: functional, cell-based
[8] = Aqueous solubility of the compound at pH 7.4; type: physicochemical; details: aqueous medium
Rattus norvegicus [9] = assay: Antiinflammatory activity in nasally dosed Sprague-Dawley rat assessed as inhibition of LPS-induced bronchoalveolar lavage neutrophils measured as lung concentration administered as […]; type: functional; summary of the method: as §1
[10] = Clearance in rat at 1 mg/kg, iv; type: ADME, organism-based; set-up: dose 1 mg/kg, route intravenous; details: in vivo; summary of the method: as §2
Rattus norvegicus [11] = assay: Apparent volume of distribution in rat at 1 mg/kg, iv; type: ADME, organism-based; set-up: dose 1 mg/kg, route intravenous; details: in vivo; summary of the method: as §2
[12] = Fraction unbound in human plasma; type: ADME, cell-free
Cytochrome P450 2C19 = Cytochrome P450 2C19 (Homo sapiens, UniProt P33261); assay: Inhibition of CYP2C19 (unknown origin); type: ADME
Sequence of Cytochrome P450 2C19 (P33261 whole entry): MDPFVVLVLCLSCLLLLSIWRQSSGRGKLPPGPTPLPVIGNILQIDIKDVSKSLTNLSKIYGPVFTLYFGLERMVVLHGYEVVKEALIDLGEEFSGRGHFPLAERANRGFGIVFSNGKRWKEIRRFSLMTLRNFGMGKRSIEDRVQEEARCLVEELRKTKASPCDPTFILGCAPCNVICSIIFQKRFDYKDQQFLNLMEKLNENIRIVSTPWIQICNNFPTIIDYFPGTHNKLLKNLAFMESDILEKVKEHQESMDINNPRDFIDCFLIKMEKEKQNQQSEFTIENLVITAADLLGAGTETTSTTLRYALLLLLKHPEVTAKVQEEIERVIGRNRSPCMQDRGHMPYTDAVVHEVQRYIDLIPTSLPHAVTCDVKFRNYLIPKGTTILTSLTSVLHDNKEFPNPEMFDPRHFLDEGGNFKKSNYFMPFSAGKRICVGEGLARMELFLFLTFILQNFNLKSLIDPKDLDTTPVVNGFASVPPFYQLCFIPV

Rattus norvegicus [13] = assay: Antiinflammatory activity in Sprague-Dawley rat assessed as inhibition of LPS-induced bronchoalveolar lavage neutrophils at 0.03 mg/ml, inhalation administered as nebulized suspension; type: functional, organism-based
Summary of the method: (§3)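 Rats were given the compound as an aqueous nebulized aerosol by nose-only inhalation 30 min before LPS challenge. Dose is expressed as mg/mL nebulizer concentration. Lung neutrophilia was the readout, and terminal lung concentration (nM) was measured. Groups held 8−10 animals per treatment.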

Rattus norvegicus [14] = assay: Antiinflammatory activity in Sprague-Dawley rat assessed as inhibition of LPS-induced bronchoalveolar lavage neutrophils at 0.01 mg/ml, inhalation administered as nebulized suspension; type: functional; summary of the method: as §3

SMILES: O=C(N[C@H]1CC[C@@H](NC(=O)c2cc(F)cnc2Oc2cccc(-c3ccc(O)cc3CN3CCOCC3)c2)CC1)c1cncc(O)c1
IC50 [1]: 2.51 nM

SMILES: Cc1csc(C(=O)N[C@H]2CC[C@@H](NC(=O)c3cc(F)cnc3Oc3cccc(-c4ccc(CN5C[C@@H](C)N[C@@H](C)C5)cc4CN4CCOCC4)c3)CC2)n1
inhibition (Rattus norvegicus [14]): Active
inhibition (Rattus norvegicus [13]): Active

SMILES: Cc1cc(C(=O)N[C@H]2CC[C@@H](NC(=O)c3cc(F)cnc3Oc3cccc(-c4cccc(CN5C[C@@H](C)N[C@@H](C)C5)c4O)c3)CC2)nn1C
logD [7]: 2.8
IC50 (PBMC): 3.16 nM
solubility [8]: 470 µM (≈ 315 µg/mL)
fraction unbound [12]: 0.091

SMILES: Cc1cc(C(=O)N[C@H]2CC[C@@H](NC(=O)c3cc(F)cnc3Oc3cccc(-c4ccc(CCN5CCC(N6CCCC6)CC5)cc4)c3)CC2)nn1C
inhibition (Rattus norvegicus [4]): Active
Vd [5]: 44 L/kg
IC50 (Cytochrome P450 2C9): > 1000 nM
IC50 (Cytochrome P450 3A4): > 1000 nM
IC50 (Cytochrome P450 1A2): > 1000 nM
IC50 (Cytochrome P450 2D6): > 1000 nM
half-life [6]: 9 h
logD [7]: 2.4
IC50 (PBMC): 0.0316 nM
solubility [8]: 120 µM (≈ 84.9 µg/mL)
IC50 [1]: 0.0398 nM
clearance [10]: 74 mL/min/kg
Vz/F (Rattus norvegicus [11]): 59 L/kg
fraction unbound [12]: 0.042
IC50 (Cytochrome P450 2C19): > 1000 nM

SMILES: CN(C)Cc1cc(O)ccc1-c1cccc(Oc2ncc(F)cc2C(=O)N[C@H]2CC[C@@H](NC(=O)c3cccc4oc(=O)[nH]c34)CC2)c1
IC50 [1]: 20 nM

Continued, in another order:

pIC50 [1]: 10.2
SMILES: Cc1nc(C(=O)N[C@H]2CC[C@@H](NC(=O)c3cc(F)cnc3Oc3cccc(-c4ccc(CN5C[C@@H](C)N[C@@H](C)C5)cc4)c3)CC2)cs1

Vd [5]: 21 L/kg
IC50 (Cytochrome P450 2C9): > 1000 nM
IC50 (Cytochrome P450 3A4): > 1000 nM
IC50 (Cytochrome P450 1A2): > 1000 nM
IC50 (Cytochrome P450 2D6): > 1000 nM
half-life [6]: 7 h
logD [7]: 2.6
solubility [8]: 130 µM (≈ 88.6 µg/mL)
IC50 [1]: 0.02 nM
clearance [10]: 68 mL/min/kg
Vz/F (Rattus norvegicus [11]): 41 L/kg
fraction unbound [12]: 0.045
IC50 (Cytochrome P450 2C19): > 1000 nM
SMILES: Cc1cc(C(=O)N[C@H]2CC[C@@H](NC(=O)c3cc(F)cnc3Oc3cccc(-c4ccc(CCCN5C[C@@H](C)N[C@@H](C)C5)cc4)c3)CC2)nn1C
ED80 (Rattus norvegicus [2]): 0.6 µg/kg
ED80 (Rattus norvegicus [3]): 50 µg/mL (≈ 73.3 µM)
inhibition (Rattus norvegicus [4]): Active
IC50 (PBMC): 0.0631 nM
ED80 (Rattus norvegicus [9]): 60 nM
inhibition (Rattus norvegicus [13]): Active

logD [7]: 2.1
solubility [8]: > 1500 µM
fraction unbound [12]: 0.18
SMILES: Cc1cc(C(=O)N[C@H]2CC[C@@H](NC(=O)c3cc(F)cnc3Oc3cccc(-c4cccc(CN5C[C@@H](C)N[C@@H](C)C5)c4)c3)CC2)nn1C
IC50 (PBMC): 0.0794 nM

logD [7]: 2.4
solubility [8]: 1300 µM (≈ 850 µg/mL)
fraction unbound [12]: 0.11
SMILES: Cc1cc(C(=O)N[C@H]2CC[C@@H](NC(=O)c3cc(F)cnc3Oc3cccc(-c4ccc(CN5C[C@@H](C)N[C@@H](C)C5)cc4)c3)CC2)nn1C
IC50 (PBMC): 0.1 nM

logD [7]: 2.4
solubility [8]: 890 µM (≈ 596 µg/mL)
fraction unbound [12]: 0.12
SMILES: Cc1cc(C(=O)N[C@H]2CC[C@@H](NC(=O)c3cc(F)cnc3Oc3cccc(-c4ccc(CN5C[C@@H](C)N[C@@H](C)C5)c(O)c4)c3)CC2)nn1C

Vd [5]: 13 L/kg
IC50 (Cytochrome P450 2C9): > 1000 nM
IC50 (Cytochrome P450 3A4): 398 nM
half-life [6]: 5.8 h
logD [7]: 2.7
solubility [8]: 580 µM (≈ 392 µg/mL)
clearance [10]: 58 mL/min/kg
Vz/F (Rattus norvegicus [11]): 30 L/kg
fraction unbound [12]: 0.045
SMILES: C[C@@H]1CN(Cc2ccc(-c3cccc(Oc4ncc(F)cc4C(=O)N[C@H]4CC[C@@H](NC(=O)c5cc6ccccn6n5)CC4)c3)cc2)C[C@H](C)N1
IC50 (PBMC): 0.0794 nM
inhibition (Rattus norvegicus [13]): Active
